Bioassay records as filed in PubChem BioAssay.
An excerpt weighted towards active compounds, which were near 4.1% of everything screened.
ROMK mod = ROMK potassium channel modulators, primary screen, cell-based, thallium flux, MLSMR library; ATP-sensitive inward rectifier potassium channel 1 (Homo sapiens), P48048; Tet-inducible ROMK, thallium flux fluorescence; actives lie on both sides; B-score at 10 µM; 130,000 tested, 2% active; AID 1918, 2009;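 active means signal ratio slope over the read window, or its plate-corrected B-score, at least 3 SD from the plate mean, either direction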;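 further: B-score of the F/F0 ratio slope over 7 to 12 s after thallium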
Target sequence (P48048 whole entry, looked up): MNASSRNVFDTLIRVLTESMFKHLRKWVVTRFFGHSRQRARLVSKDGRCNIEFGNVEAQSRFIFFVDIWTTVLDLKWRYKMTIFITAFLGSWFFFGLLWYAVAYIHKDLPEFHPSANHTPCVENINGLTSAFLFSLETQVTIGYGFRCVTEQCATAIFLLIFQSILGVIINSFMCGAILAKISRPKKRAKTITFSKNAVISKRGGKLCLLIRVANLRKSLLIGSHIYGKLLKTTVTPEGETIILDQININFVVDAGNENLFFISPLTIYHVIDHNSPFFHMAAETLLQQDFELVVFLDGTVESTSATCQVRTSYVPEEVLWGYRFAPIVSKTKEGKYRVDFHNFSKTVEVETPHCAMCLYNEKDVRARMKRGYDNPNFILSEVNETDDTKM
Autophagy mod = autophagy modulators in MEF cells, primary screen, imaging, high-content, MEF GFP-LC3. MEF GFP-LC3 puncta imaging; test concentration mostly 10 µM. calls only at 10 µM (by protocol). 190,000 tested, 0.98% active. AID 463193, 2010;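 active means percentage of spot-positive cells more than 3 SD above its plate mean, without a fluorescence outlier flag or 80% toxicity; inconclusive means no clear call, values can overlap the other calls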;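 further: spot-positive cell cutoff set from DMSO-treated cells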
KCC2 mod = KCC2 cotransporter modulators, thallium flux, primary screen, cell-based, HEK293 KCC2, FluoZin-2 fluorescence, MLSMR | Solute carrier family 12 member 5 (Homo sapiens), Q9H2X9 | KCC2 cells, thallium flux FluoZin-2 fluorescence | B-score of Tl+ flux slope (higher = more flux/activation; lower = inhibition) at 10 µM | 190,000 tested, 2.2% active;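 active means thallium flux slope and its plate-corrected score both differing from the plate sample mean at a set confidence after two filtering rounds, in either direction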;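 further: slope of fluorescence scaled to starting intensity during 10 to 20 s after thallium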
Dynein transport = inhibitors of GR-EGFP nuclear translocation, primary screen, dynein cargo transport inhibitor project, imaging, high-content, 3617.4 mouse cells; 220,000 tested, 0.47% active; z-score, hits read low; test concentration mostly 20 µM; stimulated with dexamethasone, 1 µM; active compounds read low; AID 1381, 2008;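 active means plate z-score of nuclear minus cytoplasmic receptor signal below a set negative limit, without overly bright fluorescence or cell loss, cut at about -3.5 in these data, passing the limit was not always enough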;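 further: z-score of nuclear minus cytoplasmic ring GR-EGFP intensity difference per well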
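Buffer or medium: Induction medium lacking tetracycline, stripped serum | Also added: Dexamethasone agonist, 1.0 µM final, for 30 min | Timing: 48 h induction, 1 h compound, 30 min dex at 37 °C | Detection: Formaldehyde fixation, Hoechst nuclear stain, 10x automated fluorescence imaging | Measure: Nuclear versus cytoplasmic GR-EGFP signal, averaged per well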
DTT redox prof = compounds producing H2O2 with reducing agent – biochemical, NIH compound library profiling, artefact control for MLSCN library redox annotation, primary screen | AID 878, 2007 | activation, % at 10 µM | 200,000 tested, 0.03% active | DTT-dependent redox cycling H2O2, phenol red/HRP absorbance; 100% = 100 µM peroxide control, 0% = buffer;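 active means activation of at least 50% relative to the plate's high and low controls in the primary single-dose screen; inactive means activation below 50%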;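 further: compound incubated with DTT at 0.8 mM final as the reducing agent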
KCC2 sec1 = KCC2 modulators in sodium-free buffer, confirmation, cell-based, HEK293 KCC2, thallium flux, secondary assay; shares compounds with KCC2 mod; FluoZin2 fluorescence; active compounds read high; 3,700 tested, 15% active; normalised thallium flux (F/F0 slope) at 10 µM;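 active means thallium flux slope above the same plate's solvent-only control mean plus 3 SD; inconclusive means the two replicate wells disagree; inactive means no significant difference from solvent-only control wells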
KCC2 bumet counter = thallium flux persisting under bumetanide in KCC2 cells, confirmation, counter-screen for KCC2 modulator project, cell-based, HEK293 KCC2, FluoZin2, secondary assay 3. normalized thallium flux at 10 µM. HEK293-KCC2 + bumetanide/ouabain; active compounds read high. shares compounds with KCC2 mod. 3,700 tested, 49% active;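 active means thallium entry rate above the same plate's blocked-transporter control wells by more than 3 SD; inconclusive means the two repeat wells disagree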;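 further: raw slope of fluorescence over initial fluorescence between 10 and 20 s after thallium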
KCC2 secondary2 = KCC2 modulators without ouabain present, confirmation, cell-based, HEK293 KCC2, thallium flux, FluoZin2, secondary assay 2 | shares compounds with KCC2 mod | thallium flux FluoZin2 fluorescence; actives lie on both sides; F/F0 rise rate, 10–20 s post-thallium | normalized thallium flux at 10 µM | 3,700 tested, 23% active;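 active means thallium flux slope more than 3 SD above or below the plate's solvent-only control mean, mostly below; inconclusive means the two repeat wells disagreed; inactive means no significant shift from solvent-only controls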;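 further: raw slope with 0.1% DMSO as baseline and bumetanide as block control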
HEK counter1 = thallium flux modulation in parental HEK cells, confirmation, counter-screen for KCC2 modulator project, cell-based, counterscreen 1; shares compounds with KCC2 mod; 3,700 tested, 46% active; HEK293 parental cells, thallium flux FluoZin2, ouabain; baseline-ratio fluorescence slope, 10–20 s after thallium; thallium flux rate (normalised fluorescence) at 10 µM;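 active means thallium flux rate significantly above the same plate's solvent-only control wells, beyond their mean plus 3 SD; inconclusive means the two replicate wells gave conflicting results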
KCC2 ouabain = KCC2 inhibitors and activators, ouabain retest, confirmation, HEK-KCC2 cells. shares compounds with KCC2 mod. HEK293-KCC2, thallium flux FluoZin2 fluorescence; bidirectional: low = inhibitor, high = activator. raw Tl+ flux slope (below DMSO = inhibition, above = activation) at 10 µM. 3,700 tested, 48% active. AID 1717, 2009;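 active means thallium flux slope beyond 3 SD from same-plate DMSO control mean in most replicates, usually higher, sometimes lower; inconclusive means repeat tests gave conflicting results; inactive means no significant difference from controls in most replicates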;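 further: slope of initial-normalized fluorescence between seconds 10 and 20 after thallium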
HEK293 Tl flux2 = native HEK Tl+ uptake effects, second counter-screen – HEK cells, counterscreen 2, counter-screen for KCC2 modulator project, confirmation; AID 1718, 2009; HEK293 parental, thallium flux FluoZin-2 fluorescence slope; thallium flux slope at 10 µM; 3,700 tested, 33% active; shares compounds with KCC2 mod;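 active means thallium flux slope above the same plate's solvent-control mean plus 3 SD in both duplicate wells; inconclusive means duplicate wells that disagreed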;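 further: run without ouabain in cells lacking the KCC2 cotransporter; slope of fluorescence scaled to its starting value between 10 and 20 s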
* hit, by the source's call; i = inactive; ? = inconclusive; · = no result given.

SMILES	ROMK mod	Autophagy mod	KCC2 mod	Dynein transport	DTT redox prof	KCC2 sec1	KCC2 bumet counter	KCC2 secondary2	HEK counter1	KCC2 ouabain	HEK293 Tl flux2
CCS(=O)(=O)NCc1ccc2c(c1)cc(C)n2C	·	i	-3.1*	-0.102	-3.5	0.0058	0.00515	0.0299	0.00779	0.0188	0.0111
CC1=CC(C)[C@H](/C=N/n2c(=O)[nH]c3c([nH]c4ccc(C)cc43)c2=O)C(C)C1 (stereo partly specified)	0.078	i	-1.14	0.64	-0.7	·	·	·	·	·	·
O=C1NN=C(CSc2n[nH]c(=S)s2)CS1	-0.0209	i	·	0.132	-0.1	·	·	·	·	·	·
CCn1c(Cc2ccccc2)nnc1SCC(=O)Nc1ccccc1O	-0.62	i	-0.658	0.7	0.1	·	·	·	·	·	·
Cc1cc(/C=C2\SC(=S)NC2=O)cc(C)c1O	·	·	7.6*	0.0202	·	0.00603	0.036*	0.0272	0.0204*	0.0275*	0.0204*
O=C(NNC(=O)c1ccc(-c2ccccc2)cc1)c1ccccc1	·	i	-3.66*	-1.63	0.0	0.00711	?	0.0277	0.00745	0.0159	?
CCC1CCCCN1C(=O)CSc1nnc(-c2c[nH]c3ccccc23)o1 (stereo unspecified)	1.72	i	-3.33*	-0.0379	1.5	0.008	0.00668	0.0299	0.00736	0.0222*	?
CCN(CC)CC(=O)c1c(N)n(Cc2ccccc2)c(=O)n(C)c1=O	0.685	i	0.409	-0.534	-0.2	·	·	·	·	·	·
Cc1ccc(S(=O)(=O)Nc2nc3ccccc3s2)cc1	-0.0187	i	-0.0815	-0.968	0.0	·	·	·	·	·	·
CCn1nc(NC(=O)c2ccccn2)c2cc3cc(C)ccc3nc21	·	i	7.32*	-0.257	-0.1	0.0056	0.00362	0.0262	0.00731	0.0179	?
N#Cc1cnn2c(-c3ccc(Cl)cc3Cl)ccnc12	-0.693	i	-0.0517	-0.09	0.2	·	·	·	·	·	·
CC(C)OC(=O)n1c(=S)oc2ccccc21	-1.29	i	-0.87	0.491	0.8	·	·	·	·	·	·
Cc1c(O)ccc(/C(Cc2ccc3ccccc3n2)=N\O)c1O	·	i	-4.88*	-0.674	-3.8	0.00797	0.00392	0.0287	0.00636	0.0145*	0.00952
CCN1CCN(CC(=O)c2ccc(OC)cc2)CC1	-0.069	i	-0.995	-0.15	-0.4	·	·	·	·	·	·
CC(=O)c1ccc(Nc2cc(C)nc3ccccc23)cc1	-0.0243	i	-0.657	0.676	1.0	·	·	·	·	·	·
CN(CCCn1c(=S)[nH]c2ncccc2c1=O)Cc1ccccc1	·	·	14.8*	-0.643	4.1	?	0.057*	0.0362	0.0222*	0.0566*	0.0138*
COC(=O)CSc1ccc(C#N)c(SCC(=O)OC)c1	·	i	-1.26	0.0896	2.9	·	·	·	·	·	·
CCOc1ccc(C2C=C(c3ccc(F)cc3)Nc3ncnn32)cc1 (stereo unspecified)	-0.488	i	-0.886	0.665	1.4	·	·	·	·	·	·
CC(C)Cc1nnc(NC(=O)CSc2nc(O)c(-c3ccccc3)c(=O)[nH]2)s1	0.362	i	-0.18	0.114	2.2	·	·	·	·	·	·
CCOC(=O)c1cnc2ccc(OCC)cc2c1NCc1ccccc1	0.115	i	0	-0.515	-0.6	·	·	·	·	·	·
S=c1nc2ccccc2c2nc(-c3ccccc3)[nH]n12	·	i	32.3*	-0.854	-0.8	0.0301*	0.0459*	0.0359	0.013*	0.0413*	0.0169*
N#CCSc1nnc(COc2cccc3ccccc23)n1-c1ccccc1	-0.452	i	·	-0.197	0.4	·	·	·	·	·	·
CCn1c(CSc2nc3ccccc3n2C)nc2ccccc21	·	i	-3.99*	0.0862	-2.3	?	0.00376	0.0221*	?	0.0142*	0.00948
O=S1(=O)C=C(SCc2ccccc2)Nc2ccccc21	·	i	-1.82	-0.507	-7.2	·	·	·	·	·	·
Cn1c(SCc2ccccc2Cl)nc2ccccc21	-1.01	i	-4.32*	-0.47	-0.2	?	?	0.0244*	0.00715	0.014*	0.01
SMILES	ROMK mod	Autophagy mod	KCC2 mod	Dynein transport	DTT redox prof	KCC2 sec1	KCC2 bumet counter	KCC2 secondary2	HEK counter1	KCC2 ouabain	HEK293 Tl flux2
CCOc1ccc(/C=N/NC(=O)Cc2cccs2)cc1	·	·	0.31	-0.91	·	·	·	·	·	·	·
CCC1CCCCN1C(=S)NC(=O)c1cccs1 (stereo unspecified)	1.91	i	62.7*	-0.591	-2.2	0.0363*	0.103*	0.0857*	0.0882*	0.0877*	0.0872*
Cc1cc2nc(CSc3ccc(Cl)cc3)cc(=O)n2[nH]1	0.0669	i	-0.734	0.0229	-1.1	·	·	·	·	·	·
CCCn1c(=N)n(CCOc2ccc(OC)cc2)c2ccccc21	·	i	0.759	0.308	0.7	·	·	·	·	·	·
CC1(C)CC(=O)C2=C(C1)c1c(ccc3ccccc13)NC2c1cc([N+](=O)[O-])cc([N+](=O)[O-])c1O (stereo unspecified)	0.112	i	-4.47*	1.2	-0.8	0.00528	0.00502	0.0269*	?	0.0157*	0.0102
O=C(NC(Cc1c[nH]c2ccccc12)C(=O)NCc1ccc(F)cc1)OCc1ccccc1 (stereo unspecified)	·	i	0.411	0.153	0.4	·	·	·	·	·	·
Cc1c(NC(=O)c2cc(-c3ccccc3)on2)c(=O)n(-c2ccccc2)n1C	-0.0315	i	·	0.442	-0.4	·	·	·	·	·	·
